# Source: paper PMC7557949 (ACS Omega, 2020)
# What was measured:
# E. coli (ATCC:3008) = test: Agar well diffusion, inhibition zone; format: cell-based, Escherichia coli; settings: 15 mg/mL, 100 μL per well; mm ± SD
# Method in brief: (§1)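 Agar well diffusion. Saline inoculum adjusted to McFarland 0.5 ([…]), i.e. OD 0.13 at 625 nm, and swabbed over dried agar. After 15 min drying, 6 mm wells received 100 μL of test compound at 15 mg/mL. Plates incubated at 37 °C; bacterial zones read in mm after 24 h incubation […]. Triplicate, reported as mm ± SD. Gentamicin and ampicillin served as reference drugs.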
# C. albicans (ATCC:10231) = test: Agar well diffusion, inhibition zone; format: cell-based, Candida albicans; settings: 15 mg/mL, 100 μL per well; mm ± SD
# Method in brief: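 Fungal plates were poured and agar dried 15 min. 6 mm wells were cut with a sterile borer and filled with 100 μL test compound solution at 15 mg/mL. Inhibition zone diameter (mm) was read after 48 h incubation. Triplicate, reported as mm ± SD.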
# [1] = tested on: herpes simplex virus type 1 (HSV-1); test: Plaque assay, antiviral activity against HSV-1; format: cell-based; settings: for mean % of reduction, herpes simplex virus: nontoxic dose of compound, average of three independent measurements
# coxsackievirus B4 (CBV4) = test: Plaque assay, antiviral activity against CBV4; format: cell-based; settings: nontoxic dose of compound; average of three independent measurements
# Method in brief: (§2)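 Plaque reduction. Nontoxic dilutions of test compound were mixed 1:1 with virus at 1 × 105, 1 × 106 or 1 × 107, for 0.5 h at 37 °C. 10-fold dilutions went onto BGM (CBV4), FRHK4 (HAV HM 175) or Hep-2 (adenovirus 7), with 1 h adsorption at 37 °C. Overlay was 2× DMEM plus 1% agarose. Cells were formalin-fixed and crystal violet-stained, and plaques counted. Triplicate. IC50 is the half-maximal plaque-reduction concentration.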
# [2] = tested on: hepatitis A virus HM 175 (HAV HM 175); test: Plaque assay, antiviral activity against HAV HM 175; format: cell-based; settings: nontoxic dose of compound; average of three independent measurements
# Method in brief: as §2
# [3] = tested on: ED-43/SG-Feo (VYG) replicon of hepatitis C virus genotype 4a (HCVcc); test: Antiviral bioassay against ED-43/SG-Feo; format: cell-based; settings: nontoxic dose of compound; average of three independent measurements
# Method in brief: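 Huh 7.5 cells carrying the ED-43/SG-Feo (VYG) HCV genotype 4a subgenomic replicon were treated with the nontoxic dose of test compound. Replicon RNA copies were quantified by TaqMan qRT-PCR, and the result was expressed as percent reduction.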
# [4] = tested on: adenovirus type 7 (HAdV7); test: Plaque assay, antiviral activity against adenovirus type 7; format: cell-based; settings: nontoxic dose of compound; average of three independent measurements
# Method in brief: as §2
# S. aureus (ATCC:6538) [5] = test: Agar well diffusion, inhibition zone; format: cell-based, Staphylococcus aureus; settings: for zone of inhibition at 15000 µg/mL: Staphylococcus aureus, 24 h, read-out: diameter of the IZ, S. aureus (ATCC:6538)
# Method in brief: as §1
# K. pneumonia (ATCC:4415) = test: Agar well diffusion, inhibition zone; format: cell-based, Klebsiella pneumonia; settings: 15 mg/mL, 100 μL per well; mm ± SD
# Method in brief: as §1
# [6] = tested on: P. aeruginosa (ATCC:27853); test: Agar well diffusion, inhibition zone; format: cell-based, Pseudomonas aeruginosa; settings: 15 mg/mL, 100 μL per well; mm ± SD
# Method in brief: as §1
# S. mutans (ATCC:25175) [7] = test: Agar well diffusion, inhibition zone; format: cell-based
# Method in brief: as §1
# [8] = Cytotoxicity test on Vero cell line; format: cell-based; settings: African green monkey, uninfected Vero cells
# Method in brief: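 Test compound was dissolved at 50 mg/mL in DMSO and decontaminated with 100× antimycotic–antibiotic mix. Cells were seeded at 2 × 10^5 cells/mL and grown 24 h at 37 °C, 5% CO2, to monolayers. Bi-fold dilutions in DMEM were applied for 72 h. Read by daily microscopy for morphology and by trypan blue (0.4%) viable counts. CC50 taken as the concentration giving 50% of untreated-cell OD492.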
# Hsp90α = Hsp90α (Homo sapiens, UniProt P07900); test: Hsp90α; format: biochemical
# Method in brief: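 AlphaScreen kit assay for Hsp90α C-terminal binding to PPID. Hsp90α was diluted to 1.5 ng/μL in assay buffer and premixed with test compound. The reaction was started with PPID diluted to 10 ng/μL and run 30 min at room temperature. Glutathione acceptor beads were added for 30 min, then streptavidin donor beads for 1 h, and Alpha counts read. Triplicate; percent inhibition calculated against control.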
# S. aureus (ATCC:6538) [9] = test: MIC, twofold serial dilution in agar; format: cell-based; settings: Staphylococcus aureus, read-out: MIC, S. aureus (ATCC:6538)
# S. mutans (ATCC:25175) [10] = test: MIC, twofold serial dilution in agar; format: cell-based; settings: Streptococcus mutans, read-out: MIC, S. mutans (ATCC:25175)
# [11] = 15 mg/mL, 100 μL per well, mm ± SD
# Sequence of Hsp90α (P07900 535-732 limits assumed): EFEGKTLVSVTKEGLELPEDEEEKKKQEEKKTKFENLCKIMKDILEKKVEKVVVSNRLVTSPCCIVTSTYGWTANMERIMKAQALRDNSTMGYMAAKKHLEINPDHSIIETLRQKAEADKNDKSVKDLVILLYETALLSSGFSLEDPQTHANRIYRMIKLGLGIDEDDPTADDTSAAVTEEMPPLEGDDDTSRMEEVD
structure (smiles),measurement,setting,value
"Cc1ccc(S(=O)(=O)Nn2c(N)c(-c3nc4ccccc4s3)c3[nH]nc(N)c3c2=O)cc1 [9b, N-(3,6-Diamino-7-(benzo[d]thiazol-2-yl)-4-oxo-1H-pyrazolo[4,3-c]pyridin-5(4H)-yl)-4-methylbenzenesulfonamide]","diameter of the IZ, E. coli (ATCC:3008)",E. coli (ATCC:3008),15.0 ± 0.5 mm
same,"diameter of the IZ, C. albicans (ATCC:10231)",C. albicans (ATCC:10231),24.3 ± 0.5 mm
"CSc1c(-c2nc3ccccc3[nH]2)c(N)n(NS(=O)(=O)c2ccccc2)c(=O)c1C#N [13a, N-(6-Amino-5-(1H-benzo[d]imidazol-2-yl)-3-cyano-4-(methylthio)-2-oxopyridin-1(2H)-yl)benzenesulfonamide]","mean % of reduction, herpes simplex virus",[1],20.0 ± 0.30%
same,"mean % of reduction, CBV4",coxsackievirus B4 (CBV4),20.0 ± 0.10%
same,"mean % of reduction, HAV HM 175",[2],13.3 ± 0.10%
same,"mean % of reduction, HCVcc genotype 4",[3],20.0 ± 0.15%
same,"mean % of reduction, adenovirus type 7",[4],10.0 ± 0.10%
same,zone of inhibition at 15000 µg/mL,S. aureus (ATCC:6538) [5],30 ± 1 mm
same,"diameter of the IZ, C. albicans (ATCC:10231)",C. albicans (ATCC:10231),22.0 ± 0.5 mm
"CSc1c(-c2nc3ccccc3[nH]2)c(N)n(NS(=O)(=O)c2ccc(C)cc2)c(=O)c1C#N [13b, N-(6-Amino-5-(1H-benzo[d]imidazol-2-yl)-3-cyano-4-(methylthio)-2-oxopyridin-1(2H)-yl)-4-methylbenzenesulfonamide]",zone of inhibition at 15000 µg/mL,S. aureus (ATCC:6538) [5],28.9 ± 0.7 mm
same,"diameter of the IZ, C. albicans (ATCC:10231)",C. albicans (ATCC:10231),21.0 ± 0.1 mm
"N#Cc1cc(C#N)c(=O)n(NS(=O)(=O)c2ccccc2)c1N [15a, N-(6-Amino-3,5-dicyano-2-oxopyridin-1(2H)-yl)benzenesulfonamide]","diameter of the IZ, C. albicans (ATCC:10231)",C. albicans (ATCC:10231),19.6 ± 2.0 mm
"Cc1ccc(S(=O)(=O)Nn2c(N)c(C#N)cc(C#N)c2=O)cc1 [15b, N-(6-Amino-3,5-dicyano-2-oxopyridin-1(2H)-yl)-4-methylbenzenesulfonamide]","mean % of reduction, herpes simplex virus",[1],30.0 ± 0.30%
same,"mean % of reduction, CBV4",coxsackievirus B4 (CBV4),40.0 ± 0.20%
same,"mean % of reduction, HAV HM 175",[2],20.0 ± 0.10%
same,"mean % of reduction, HCVcc genotype 4",[3],33.3 ± 0.10%
same,"mean % of reduction, adenovirus type 7",[4],13.3 ± 0.50%
same,"diameter of the IZ, E. coli (ATCC:3008)",E. coli (ATCC:3008),no activity
same,"diameter of the IZ, K. pneumonia (ATCC:4415)",K. pneumonia (ATCC:4415),no activity
same,"diameter of the IZ, P. aeruginosa (ATCC:27853)",[6],no activity
same,"diameter of the IZ, S. aureus (ATCC:6538)",S. aureus (ATCC:6538) [5]; [11],no activity
same,"diameter of the IZ, S. mutans (ATCC:25175)",S. mutans (ATCC:25175) [7]; [11],no activity
same,"diameter of the IZ, C. albicans (ATCC:10231)",C. albicans (ATCC:10231),no activity
"Nc1nc2c(ncn2COCCO)c(=O)[nH]1 [acyclovir, reference compound]",IC50,"[1]; Human alphaherpesvirus 1, Vero",0.7 µg/mL
same,CC50 at 72 h,[8],2.8 µg/mL
same,inhibition at 0.1 µg/mL,Hsp90α; read-out: percentage inhibition of Hsp90α at 0.1 (μg/mL),11.2%
same,inhibition at 10 µg/mL,Hsp90α; read-out: percentage inhibition of Hsp90α at 10 (μg/mL),52.3%
same,inhibition at 100 µg/mL,Hsp90α; read-out: percentage inhibition of Hsp90α at 100 (μg/mL),84.1%
"CC1(C)S[C@@H]2[C@H](NC(=O)[C@H](N)c3ccccc3)C(=O)N2[C@H]1C(=O)O [ampicillin, reference compound]",zone of inhibition at 15000 µg/mL,S. aureus (ATCC:6538) [5],32 ± 0.5 mm
same,zone of inhibition at 15000 µg/mL,"S. mutans (ATCC:25175) [7]; Streptococcus mutans, 24 h, read-out: diameter of the IZ, S. mutans (ATCC:25175)",22 ± 0.5 mm
same,MIC,S. aureus (ATCC:6538) [9],62.5 µg/mL
same,MIC,S. mutans (ATCC:25175) [10],62.5 µg/mL
